Source: the EternaBench riboswitch data

System: MS2 coat protein
Test: apparent Kd, MS2 coat protein; higher = weaker binding; RNA-MaP array; FMN 200 µM where present
Procedure, shortened: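 Binding was read on Illumina sequencing-chip clusters where stalled E. coli RNA polymerase had transcribed each design. A titration of SNAP-549-labelled MS2 coat protein began at 0.7 or 1.5 nM and doubled to 3 µM, once without ligand and once with constant ligand, in 100 mM Tris-HCl pH 7.5, 80 mM KCl, 4 mM MgCl2, BSA, DTT, yeast tRNA and Tween-20. The apparent Kd is the median of filtered per-cluster binding-curve fits, based on green signal normalised to red-channel RNA signal and control-cluster median Fmax.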

[1] = designed as: OFF switch for flavin mononucleotide, no ligand
[2] = ligand present: flavin mononucleotide, designed as: OFF switch for flavin mononucleotide
[3] = designed as: ON switch for flavin mononucleotide, no ligand
[4] = ligand present: flavin mononucleotide, designed as: ON switch for flavin mononucleotide

| Sequence | apparent Kd [1] [nM] | apparent Kd [2] [nM] | apparent Kd [3] [nM] | apparent Kd [4] [nM] |
| --- | --- | --- | --- | --- |
| GAGGAGUCAGGAUAUCGGGAAAGGUUGAGGAAGAGAAGAAGCGAGAAGGGACAUGAGGAUCACCCAUGUAGAAG | 52.4 | 47 |  |  |
| GAGGAUAGAGGAUAUGCAUAGAUACGGAUUCGUGUAGUACUACAUGAGGAUCACCCAUGUAGAAGGCUGUCCUG | 14.3 | 22.1 |  |  |
| GAGGGACAUGAGGAUCACCCAUGUGGUAAAUUUAAAGGAUAUUAGUGUGGGAAAGUAGGGUAAGAAGGUUGAUUGG |  |  | 94.8 | 80.1 |
| GAGUACUGAGGAUAUACAUGAGGAUCACCCAUGUGUUCCAACUAGGAAUCUAGAAUAUGUAGAAGGCAGUACUG | 223 | 211 |  |  |
| GAGUCGAGUAAUAAAUAAGAUCUACAUGAGGAUCACCCAUGUAAGGAUAUGCAGUGGAAUACACUGCAGAAGGUACAUCUCGAC | 15.1 | 33.4 |  |  |
| GAGUGACAUGAGGAUCACCCAUGUGAGGAUAUCGGACGGACCAAAUUAACAAUAAAUGCGAGAAGGCACAUCGG | 58.5 | 81.6 |  |  |
| GAGUGACAUGAGGAUCACCCAUGUGAGGAUAUCGGACGGACCAAAUUAACAAUAAUUGCGAGAAGGCACAUCGG | 60.2 | 92.3 |  |  |
| GAGUGGAGGUAAGGAUAUAUAAUGAUAAUCACAGUAGAAGGUACUAACAUGAGGAUCACCCAUGUAGGACUAUACCAGAGAGGG |  |  | 16.9 | 15.3 |
| GAGUGGCGAUUAGGAUAUACAGUGAUAAUGAUAGUAGAAGGAAUUGACAUGAGGAUCACCCAUGUAGGACUAAUCCAGAGAGAG |  |  | 96.1 | 84.9 |
| GAGUUACAUGAGGAUCACCCAUGUGGUUGUGGAUAAGGAUAUAUGGUAGGAGGAGGAAUGAUAGAAGGUAUUAGGG |  |  | 69 | 45.5 |
| GAGUUUACGUUUGUCACUUUGCGAGAGGAUAUGGAAAACUUGACAUGAGGAUCACCCAUGUUUUAUCAGAAGGCUCGAGUACGA |  |  | 10.2 | 6.09 |
| GAUAGACAUGAGGAUCACCCAUGUGAGGAUAUGCGUACGUUGUCCGUAGGCGACGUGCGCAGAAGGCGCGAGGU | 55.9 | 88.3 |  |  |
| GAUAGAGAGCAGGAUAUCUUGGGUAAGUAUCGUAGAGAAGGGCUCACAUGAGGAUCACCCAUGUGGUCCUAGAU | 12.7 | 29.5 |  |  |
| GAUAGGACAGAGAAGGACAUAGCUAGAGAUACUAGCAUAAGAACCUUCACAUGAGGAUCACCCAUGUAGGAUAUCUGUCCUAUC | 3.74 | 4.85 |  |  |
| GAUAGGACAGAGAAGGACGUAGCUAGAGAUACUAGCAUAAAGGUCCAAACAUGAGGAUCACCCAUGUAGGAUAUCUGUCCUAUC | 6.47 | 6.92 |  |  |
| GAUCAACAUGAGGAUCACCCAUGUGAGGAUAUGAUACUAUGUACUUCGGUACAUAGUAUCAGAAGGCAUAUGAA | 56.7 | 98.5 |  |  |
| GAUCAACAUGAGGAUCACCCAUGUGAGGAUAUGAUACUAUGUACUUCGGUACAUAGUAUCAGAAGGCAUAUUGA | 54.8 | 41.9 |  |  |
| GAUCACUCUGUGAGGAUAUGAGGGCUCUUAGAGUAUCAGAAGGCACAUGAGGAUCACCCAUGUAUUCCGUUCUA | 42.5 | 259 |  |  |
| GAUCAUGCAGGAUAUACAUUAACCAUGAAAACAUGGUUGUAACAUGAGGAUCACCCAUGUAGAAGGGCAUGAUC | 14.2 | 21.3 |  |  |

| Sequence | apparent Kd [1] [nM] | apparent Kd [2] [nM] | apparent Kd [3] [nM] | apparent Kd [4] [nM] |
| --- | --- | --- | --- | --- |
| GAUCUGGCAGGAUAUACAUGAGGAUCACCCAUGUGCGAGCUAGCGAAAGCUAGCUCAGGUAGAAGGGUCAGAUC | 12.7 | 15.5 |  |  |
| GAUGAGAGAGGAUAUACAUGAGGAUCACCCAUGUAAUUUUCGGACAUGGAAGCCUGAUGUAGAAGGCUCGCAUG | 78.5 | 38.6 |  |  |
| GAUGAGGUAGGAUAUACGAGAAGAUAGGGUAGAUAGAUAACACAUGAGGAUCACCCAUGUAGAAGGACCAGUAG | 34.5 | 79.8 |  |  |
| GAUUAACAUGAGGAUCACCCAUGUGAGGAUAUUGACUUGCUCACUUUCCCAUUCGAGUCGAGAAGGCGCAUCUU | 28.7 | 29 |  |  |
| GAUUACAUGAGGAUCACCCAUGUACAGGUGAUUCUCGGUACGAGAAGGGCGGAGGGUCACCACACGCAGGAUAUCGAGCAAAGG | 231 | 65.4 |  |  |
| GAUUCACAUGAGGAUCACCCAUGUGAGGAUAUAGUGCAGGAGGUGGAUGCCCGCCUCUCUAGAAGGCACACGGG | 21.9 | 24.5 |  |  |
| GAUUGACAUGAGGAUCACCCAUGUGAGGAUAUCGGCUGGACCGUGUUGGCUUGCCUUUCGAGAAGGCGCAUAGG | 37.7 | 42 |  |  |
| GAUUGUUUUUAGAAGGUGCCGACGAGAGUCGCAACAUGAGGAUCACCCAUGUGUCGGUGACGACGCAAGGAUAUGGAGGUGGUU |  |  | 174 | 79.8 |
| GCAAAGCCUGACAUGAGGAUCACCCAUGUUAGAUUGUUAUGUCAGGAUAUUGUCUAGCAACUAGACAAGAAGGGAUGCUCUGCG |  |  | 744 | 215 |
| GCAAAGCCUGACAUGAGGAUCACCCAUGUUAGAUUGUUAUGUCAGGAUAUUGUCUAGCAACUAGACAAGAAGGGAUGCUUUGCU |  |  | 369 | 27.6 |
| GCAAUAGCAUGAGGAUAUGUUGGAGUUUAGACAGCAGAAGGCAUGUCAUAAGACAUGAGGAUCACCCAUGUAGUUACAAUGGCA |  |  | 22.6 | 11.5 |
| GCACAUGGCAUAGGAUAUAGAACUAUACUUUAUAUAGGUAGUUACACUUAACUAGAAGGAUGAUACAUGAGGAUCACCCAUGUA |  |  | 16.8 | 14.5 |
| GCACCUUUAUUUGAACCGAUACGAACAUGAGGAUCACCCAUGUAGGAUAUGCUUAAAGUUGUGUUGCAGAAGGACAUUUAGUGC | 8.76 | 8.31 |  |  |
| GCACGAGACUAAGGAUAUGAUGUACCUAUAUGUGACAUGAGGAUCACCCAUGUGGUAAGUAUGAUUCAGAAGGUAGAGACGUGC |  |  | 28.2 | 20.6 |
| GCACGCUGGCGAGGAUAUAGACAUGAGGAUCACCCAUGUGGCGCACAUCGGGCCCUAGUCCUCAGCUAGAAGGCGCCUGUGAUA | 328 | 228 |  |  |
| GCACGGAUGGUAGGAUAUCAUUGCGAUUAGCUAUGAGAAGGGCCACAUGAGGAUCACCCAUGUCCUCUAAUUAGCCUUCCGUGC | 101 | 101 |  |  |
| GCACUGGAUGUAGGAUAUCAGGACGAUAAGUCCUGAGAAGGACAUGAGGAUCACCCAUGUAACUCAUAACCAGUGCAUAAUAUA | 15 | 24.8 |  |  |
| GCACUGGAUGUAGGAUAUCAGGACGAUAAGUCCUGAGAAGGACAUGAGGAUCACCCAUGUCUAAUAAACCAGUGCUAUAAUAUA | 14.4 | 18.9 |  |  |
| GCACUUACGUUAGGAUAUGGAUCGGAAAACGAUCCAGAAGGAAUAUGGGAACAUGAGGAUCACCCAUGUUCCACAGACAAGUGC |  |  | 43.3 | 25.9 |

| Sequence | apparent Kd [1] [nM] | apparent Kd [2] [nM] | apparent Kd [3] [nM] | apparent Kd [4] [nM] |
| --- | --- | --- | --- | --- |
| GCACUUACGUUAGGAUAUGUAUCGGAAAACGAUACAGAAGGAAUAUGGGAACAUGAGGAUCACCCAUGUUCCUGAGACAAGUGC |  |  | 46.5 | 26.4 |
| GCACUUAGAGUUGAACCGUUACUAACAUGAGGAUCACCCAUGUAGGAUAUGCUAAUAGUAUUGAAGCAGAAGGACACUAAGUGC | 5.46 | 5.88 |  |  |
| GCACUUAGAGUUGAACCGUUUCUAACAUGAGGAUCACCCAUGUAGGAUAUGCUAAUAGUAUUGAAGCAGAAGGACAAUAAGUGC | 4.59 | 5.01 |  |  |
| GCAGAGCUAGGAUAUGCUGGGCUGCAGUAAAAUGGUCACUCACAUGAGGAUCACCCAUGUAGAAGGAGCAGUGU | 26.5 | 40 |  |  |
| GCAGCAUAGUUUACUAACUGUUACAUGAGGAUCACCCAUGUUUAGGAUAUGGUCUGGAUUACAGGCCAGAAGGGAACAAGCUGC | 14.6 | 12.3 |  |  |
| GCAGCAUAUGCAGGAUAUCAGCACGUGUAGUGCUGAGAAGGGCACAUGAGGAUCACCCAUGUGAUCAAUUAAUAUAUAUGCUGC | 6.36 | 16.4 |  |  |
| GCAGCGCUUGACAUGAGGAUCACCCAUGUUAGAUUGUUAAGUCAGGAUAUAGUCUAGAAACUAGACUAGAAGGGAUUUGCUGCU |  |  | 7.18 | 6.14 |
| GCAGCGUAUGUAGGAUAUCGGUCAGUUUCUGAUCGAGAAGGACAUGAGGAUCACCCAUGUAAAUUUCCGACUUUGUCGGGCUGC | 7.04 | 8.73 |  |  |
| GCAGCUAAUGCAGGAUAUCAGCACGUGUAGUGCUGAGAAGGGCACAUGAGGAUCACCCAUGUGAUCAAUUAAUUUUAAUGCUGC | 29 | 159 |  |  |
| GCAGGAUAAGUCAGGAUAUACCUAUGGAUACAUAGGUAGAAGGGACAUGAGGAUCACCCAUGUGCCUCGCCUGC | 14.5 | 37.4 |  |  |
| GCAGGUUAAGUCAGGAUAUACCUAUGGAUACAUAGGUAGAAGGGACAUGAGGAUCACCCAUGUGCCUCGCCUGC | 17.7 | 69.3 |  |  |
| GCAUCCAAAGUGAGGAUAUACCUCUGGAUACAGAGGUAGAAGGCACAUGAGGAUCACCCAUGUUACUAGGAUGC | 12.9 | 17 |  |  |
| GCAUCGCAUGUCAGGAUAUGCUGUACCUUGGUACAGCAGAAGGGACAUGAGGAUCACCCAUGUGCCUAUGAUGC | 39.7 | 353 |  |  |
| GCAUGACAUGUAGGAUAUCGAGCGCCGAGCGCUCGAGAAGGACAUGAGGAUCACCCAUGUAUUCCGAAUGAAUCAAGUCAUGCA | 14.3 | 16.2 |  |  |
| GCAUGCUAUGUCAGGAUAUACCUCUGGAUACAUAGGUAGAAGGGACAUGAGGAUCACCCAUGUCCUAAACAUGC | 12.2 | 13.4 |  |  |
| GCCAAGUCAGGAUAUACAUGAGGAUCACCCAUGUAGGACGCUAUUUUGAUCUUGGUAGGUAGAAGGGACAUGGG | 24.2 | 21.2 |  |  |
| GCCACAAGGGCAGGAUAUGAACUUAAUGGCAGUUUAGAAGGGUCACUCGUGGGUUAAAAUCACAUGAGGAUCACCCAUGUAUAG |  |  | 664 | 84.7 |
| GCCACAGCAGGAUAUUCAAUAAUUCACAUGAGGAUCACCCAUGUCGAGCGAAAGCUCGAGGGAGAAGGGCUGUGGC | 39.5 | 13.7 |  |  |
